The results in this text go back to ChEMBL document CHEMBL1806352, “Discovery of imidazo[1,2-b]pyridazines as IKKβ inhibitors. Part 3: exploration of effective compounds in arthritis models” (Bioorg Med Chem Lett, 2011).

A short description of series [1]: Octanol-phosphate buffered saline distribution coefficient, log D of the compound at pH 7.4. The series is classed as physicochemical. The method in brief:
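PBS pH 7.4 and 1-octanol were mutually pre-saturated for over 12 h. Compound (200 µM) was dissolved in one phase, an equal volume of the other phase was added, and the mixture was shaken 30 min at room temperature. Both phases were assayed by HPLC or LC/MS. Log D7.4 was calculated as log of the octanol/PBS peak area ratio.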

Series [2] can be described thus: Permeability of the compound at pH 7.4 by PAMPA method. The series is classed as ADME. The settings on record: read-out: permeability. The method in brief:
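PAMPA was run with the donor filter coated with a phospholipid solution and the acceptor plate filled with acceptor buffer pH 7.4. Plates were incubated 4 h at 25 °C. Compound in both plates was quantified spectrometrically, and effective permeability Pe7.4 was calculated.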

The nature of series [3]: Apparent permeability across MDCK cells at 10 uM after 1 hr by LC/MS/MS analysis. Type of series: ADME, cell-based, Canis lupus familiaris. The note with it: dog. The method, boiled down: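 MDCK cells were grown 6 days on transwells to form monolayers. Compound (10 µM in transport buffer, pH 6.0) was added apically. The basolateral side held buffer at pH 7.4 with 4% BSA, and metoprolol served as positive control. After 1 h at 37 °C, basolateral concentration was measured by LC/MS/MS. Papp was calculated from flux over 3600 s across a 0.33 cm² filter.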

The nature of series [4]: Plasma concentration in BALB/c mouse at 30 mg/kg, po after 90 mins. The series is classed as ADME, organism-based. Also on record: dose 30 mg/kg, route oral.
Series [5] is described as follows: AUC (0 to 24 hrs) in BALB/c mouse at 30 mg/kg, po. Type of series: ADME, organism-based. Also noted: time < 24 hr, dose 30 mg/kg, route oral. The note with it: plasma. The method in brief: (§1)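 Fed female BALB/c mice (7 weeks old, n = 3) received a single oral dose of 30 mg/kg suspended in 0.5% (w/v) methyl cellulose. Blood was drawn at 0.5, 1, 2, 4, 8 and 24 h, and plasma was stored at −20 °C. Drug was quantified by LC/MS/MS, and parameters were derived by non-compartmental analysis.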

A short description of series [6]: Mean residence time in BALB/c mouse at 30 mg/kg, po. Type of series: ADME, organism-based. Also on record: dose 30 mg/kg, route oral. The settings on record: in vivo. The method, boiled down:
as §1

The nature of series [7]: Oral steady-state volume of distribution in BALB/c mouse at 30 mg/kg, po. Type of series: ADME, organism-based. Also on record: dose 30 mg/kg, route oral. The settings on record: in vivo, read-out: Vss/F. The method in brief:
as §1

Series [8] is described as follows: Cmax in BALB/c mouse at 30 mg/kg, po. The settings on record: in vivo. The series is classed as ADME, organism-based. Also noted: dose 30 mg/kg, route oral. The method, boiled down:
as §1

Series [9] can be described thus: Tmax in BALB/c mouse at 30 mg/kg, po. The series is classed as ADME, organism-based. Also noted: dose 30 mg/kg, route oral. The settings on record: in vivo. The method in brief:
as §1

The nature of series [10]: AUC (0 to 24 hrs) in Wister-Lewis rat at 30 mg/kg, po. The series is classed as ADME, organism-based. Also on record: time < 24 hr, dose 30 mg/kg, route oral. The settings on record: plasma. The method, boiled down:
(§2)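 Fed female Wistar–Lewis rats (7–8 weeks old, n = 3) were given 30 mg/kg orally as a suspension in 0.5% (w/v) methyl cellulose. Blood samples (0.3 ml) were taken at 0.5, 1, 2, 4, 8 and 24 h. Plasma levels were measured by LC/MS/MS and analysed non-compartmentally.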

The nature of series [11]: Mean residence time in Wister-Lewis rat at 30 mg/kg, po. The series is classed as ADME, organism-based. The settings on record: in vivo. Also on record: dose 30 mg/kg, route oral. The method, boiled down: as §2
Series [12] is described as follows: Oral steady-state volume of distribution in Wister-Lewis rat at 30 mg/kg, po. Also on record: dose 30 mg/kg, route oral. Type of series: ADME, organism-based. The note with it: in vivo, read-out: Vss/F. The method in brief:
as §2

A short description of series [13]: Cmax in Wister-Lewis rat at 30 mg/kg, po. Type of series: ADME, organism-based. Also noted: dose 30 mg/kg, route oral. The settings on record: in vivo. The method in brief: as §2
The nature of series [14]: Tmax in Wister-Lewis rat at 30 mg/kg, po. The note with it: in vivo. Also on record: dose 30 mg/kg, route oral. The series is classed as ADME, organism-based. The method in brief: as §2

The structures appear in SMILES notation.

In general, logD refers to the decadic logarithm of the distribution of all forms, ionised or not, between an organic phase and buffer at a given pH. Low readings indicate a more hydrophilic compound, high ones a more lipophilic compound. With `O=C(NC[C@@H]1CCCN1)c1ccc(-c2cnc3ccc(NCC4CC4)nn23)cc1`, the logD in [1] worked out at 1.8. For the same molecule, the Papp in series [2] was 0.84 ×10⁻⁶ cm/s.

The molecule `CN(C)CCNC(=O)c1ccc(-c2cnc3ccc(NCC4CC4)nn23)cc1` yielded a logD in [1] of 2.5. In addition, in series [3], the Papp at 1 h, 10 µM stood at 2.1 ×10⁻⁶ cm/s.

For `CCCN(C[C@@H]1C[C@@H](F)CN1)C(=O)c1ccc(-c2cnc3ccc(NCC4CC4)nn23)cc1`, the logD in series [1] amounted to 3.4.

In turn, `O=C(c1ccc(-c2cnc3ccc(NCC4CC4)nn23)cc1)N(Cc1ccc(Cl)cc1)C[C@@H]1C[C@@H](F)CN1` returned a logD in series [1] of 5.

The molecule `O=C(NCCN1CCCC1)c1ccc(-c2cnc3ccc(NCC4CC4)nn23)cc1` returned a concentration at […] in [4] of 440 ng/mL. In series [1], the logD is 2.6. Besides, in [2], the Papp is more than 50 ×10⁻⁶ cm/s. For the same molecule, the Papp at 1 h, 10 µM in series [3] is 2.3 ×10⁻⁶ cm/s.

As for `CN(C)CCNC(=O)c1ccc(-c2cnc3ccc(NCC4CC4)nn23)cc1F`, the concentration at […] in [4] stood at 110 ng/mL. This molecule gave a logD in series [1] of 2.7. Further, the Papp in series [2] was more than 50 ×10⁻⁶ cm/s. Moreover, the Papp at 1 h, 10 µM in series [3] is 6.2 ×10⁻⁶ cm/s.

Turning to `O=C(NCCN1CCCC1)c1ccc(-c2cnc3ccc(NCC4CC4)nn23)cc1F`, the concentration at […] in series [4] was found to be 290 ng/mL. The molecule further registered a logD in series [1] of 2.8. Besides, the Papp in series [2] is more than 50 ×10⁻⁶ cm/s. Besides, the Papp at 1 h, 10 µM in series [3] was 5.6 ×10⁻⁶ cm/s.

`O=C(NC[C@@H]1CCCN1)c1ccc(-c2cnc3ccc(NCC4CC4)nn23)cc1F` registered a concentration at […] in series [4] of 140 ng/mL. In [1], the logD is 1.8. Besides, the Papp in [2] was determined as 19 ×10⁻⁶ cm/s.

By AUC(0-t) is commonly meant the area under the concentration-time curve up to a stated or last time point. In general, MRT refers to the average time that molecules of a dose stay in the body. As usually defined, the Cmax is the highest concentration seen after dosing. As a reminder, the Tmax is the time at which the peak concentration occurs. For `O=C(NC[C@@H]1C[C@@H](F)CN1)c1ccc(-c2cnc3ccc(NCC4CC4)nn23)cc1F`, in series [4], the concentration at […] worked out at 380 ng/mL. This molecule also displayed a logD in series [1] of 3.1. The Papp in series [2] was more than 50 ×10⁻⁶ cm/s. In addition, in series [3], the Papp at 1 h, 10 µM was 4.2 ×10⁻⁶ cm/s. The AUC(0-t) at 24 h in series [5] is 888 ng·h/mL; in [10] it was 23100 ng·h/mL. Moreover, the MRT was 2.3 h in series [6] and 4.9 h in series [11]. The Vd/F is 78 L/kg in series [7] and 6.5 L/kg in series [12]. Further, the maximum concentration (Cmax) in [8] came to 260 ng/mL; in series [13] it was 4100 ng/mL. For the same molecule, the Tmax in series [9] was 1 h; in series [14], 4 h.

For `O=C(NC[C@@H]1CCCN1)c1ccc(-c2cnc3ccc(NCC4CC4)nn23)cc1Cl`, the logD in series [1] came to 2.2. In addition, the Papp in [2] amounted to 14 ×10⁻⁶ cm/s.

Regarding `CN(C)CCNC(=O)c1ccc(-c2cnc3ccc(NCC4CC4)nn23)nc1`, in series [1], the logD was 2. For the same molecule, the Papp in [2] is 14 ×10⁻⁶ cm/s.

`O=C(NCCN1CCCC1)c1ccc(-c2cnc3ccc(NCC4CC4)nn23)nc1`: the pH-dependent lipophilicity (logD) in series [1] was 2. In [2], the Papp is 11 ×10⁻⁶ cm/s.

With `CCCNc1ccc2ncc(-c3ccc(C(=O)NC[C@@H]4C[C@@H](F)CN4)c(F)c3)n2n1`, in [4], the concentration at […] stood at 540 ng/mL. This molecule also registered a logD in [1] of 3.1. Besides, the Papp in series [2] was more than 50 ×10⁻⁶ cm/s.

The molecule `CCCCNc1ccc2ncc(-c3ccc(C(=O)NC[C@@H]4C[C@@H](F)CN4)c(F)c3)n2n1` displayed a concentration at […] in [4] of 600 ng/mL. For the same molecule, the logD in series [1] was found to be 3.5. For the same molecule, the Papp in [2] was more than 50 ×10⁻⁶ cm/s.

`CCCCCNc1ccc2ncc(-c3ccc(C(=O)NC[C@@H]4C[C@@H](F)CN4)c(F)c3)n2n1` came in with a concentration at […] in series [4] of 93 ng/mL. For the same molecule, the pH-dependent lipophilicity (logD) in series [1] came out at 4. Also, the Papp in series [2] is more than 50 ×10⁻⁶ cm/s.

Consider `O=C(NC[C@@H]1C[C@@H](F)CN1)c1ccc(-c2cnc3ccc(NC4CCC4)nn23)cc1F`, for which, in series [4], the concentration at […] amounted to 1400 ng/mL. Moreover, the logD in [1] was determined as 3.3. Moreover, the Papp in [2] was more than 50 ×10⁻⁶ cm/s. Moreover, in series [3], the Papp at 1 h, 10 µM was 7 ×10⁻⁶ cm/s. Also, the AUC(0-t) at 24 h came out at 1860 ng·h/mL in series [5] and 95300 ng·h/mL in [10]. Besides, the mean residence time (MRT) stood at 2 h in series [6] and 5.1 h in series [11]. In addition, the Vd/F in series [7] worked out at 32 L/kg; in series [12] it was 1.7 L/kg. Also, the Cmax amounted to 750 ng/mL in [8] and 16000 ng/mL in series [13]. The time of peak concentration (Tmax) is 1 h in series [9] and 2.8 h in series [14].

Molecule `O=C(NC[C@@H]1C[C@@H](F)CN1)c1ccc(-c2cnc3ccc(NC4CCCC4)nn23)cc1F` yielded a concentration at […] in series [4] of 660 ng/mL. Moreover, in [1], the pH-dependent lipophilicity (logD) was determined as 3.6. In addition, the Papp in series [2] is more than 50 ×10⁻⁶ cm/s.

In [1], `CSCCNc1ccc2ncc(-c3ccc(C(=O)NC[C@@H]4C[C@@H](F)CN4)c(F)c3)n2n1` had a logD of 2.8. Also, in series [2], the Papp is more than 50 ×10⁻⁶ cm/s.

As to `CSCCCNc1ccc2ncc(-c3ccc(C(=O)NC[C@@H]4C[C@@H](F)CN4)c(F)c3)n2n1`, the concentration at […] in series [4] was found to be 150 ng/mL. Further, the logD in series [1] is 3. Further, the Papp in [2] came to 40 ×10⁻⁶ cm/s.

In the case of `O=C(NC[C@@H]1C[C@@H](F)CN1)c1ccc(-c2cnc3ccc(NCCCF)nn23)cc1F`, the concentration at […] in series [4] is 480 ng/mL. The same molecule displayed a logD in [1] of 2.5. Moreover, the Papp in [2] worked out at 33 ×10⁻⁶ cm/s.

Consider `O=C(NC[C@@H]1C[C@@H](F)CN1)c1ccc(-c2cnc3ccc(NCCCCF)nn23)cc1F`, for which the concentration at […] in series [4] worked out at 420 ng/mL. This molecule registered a logD in series [1] of 2.8. Further, the Papp in [2] is more than 50 ×10⁻⁶ cm/s.

On to `O=C(NC[C@@H]1C[C@@H](F)CN1)c1ccc(-c2cnc3ccc(NCCCCCF)nn23)cc1F`, for which the concentration at […] in series [4] stood at 110 ng/mL. The same molecule had a log distribution coefficient (logD) in series [1] of 3.3. Further, the Papp in series [2] is 37 ×10⁻⁶ cm/s.
